Source: ChEMBL document CHEMBL4351015, “Design, synthesis and biological evaluation of 3-(imidazo[1,2-a]pyrazin-3-ylethynyl)-2-methylbenzamides as potent and selective pan-tropomyosin receptor kinase (TRK) inhibitors” (Eur J Med Chem, 2019)
Activity calls are given as the source filed them. The rule behind the calls is not given here.

Legend:
[1] = target: Tyrosine-protein kinase ABL1 (Homo sapiens, UniProt P00519); assay: Inhibition of recombinant full length human His-tagged ABL1 expressed in baculovirus infected insect cells using tyr 02 as substrate incubated for 2 hr by Z'-Lyte assay
[2] = system: SH-SY5Y; assay: Neurotoxicity in human SH-SY5Y cells assessed as reduction in cell viability incubated for 72 hrs by CCK8 assay; type: toxicity, cell-based
[3] = system: SH-SY5Y; assay: Antiproliferative activity against human SH-SY5Y cells transfected with TrkB (unknown origin) assessed as reduction in cell viability incubated for 72 hrs by CCK8 assay; type: functional, cell-based
Summary of the method: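 SH-SY5Y-TrkB cells (SH-SY5Y stably transfected with pRP-TrkB, kept under 0.5 µg/ml puromycin in 1:1 MEM/F-12 with 10% FBS) seeded at 1500-3000/well, left overnight. Compounds 0.000457–3 µM were then added with or without BDNF 10 ng/ml for 72 h. Read-out by CCK8. IC50 came from concentration-response curve fitting, reported as mean ± SD from at least three independent experiments.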

[4] = target: BDNF/NT-3 growth factors receptor (Homo sapiens, UniProt Q16620); assay: Inhibition of recombinant human His-tagged TrkB catalytic domain (526 to 838 residues) expressed in baculovirus expression system using tyr 01 as substrate incubated for 1 hr by Z'-Lyte assay
[5] = target: High affinity nerve growth factor receptor (Homo sapiens, UniProt P04629); assay: Inhibition of recombinant human His-tagged TrkA catalytic domain (441 to 796 residues) expressed in baculovirus expression system using tyr 01 as substrate incubated for 1 hr by Z'-Lyte assay
[6] = target: NT-3 growth factor receptor (Homo sapiens, UniProt Q16288); assay: Inhibition of recombinant human His-tagged TrkC cytoplasmic domain (510 to 825 residues) expressed in baculovirus using tyr 01 as substrate incubated for 1 hr by Z'-Lyte assay
Chain of NT-3 growth factor receptor (Q16288 whole entry, the tested form may be a part): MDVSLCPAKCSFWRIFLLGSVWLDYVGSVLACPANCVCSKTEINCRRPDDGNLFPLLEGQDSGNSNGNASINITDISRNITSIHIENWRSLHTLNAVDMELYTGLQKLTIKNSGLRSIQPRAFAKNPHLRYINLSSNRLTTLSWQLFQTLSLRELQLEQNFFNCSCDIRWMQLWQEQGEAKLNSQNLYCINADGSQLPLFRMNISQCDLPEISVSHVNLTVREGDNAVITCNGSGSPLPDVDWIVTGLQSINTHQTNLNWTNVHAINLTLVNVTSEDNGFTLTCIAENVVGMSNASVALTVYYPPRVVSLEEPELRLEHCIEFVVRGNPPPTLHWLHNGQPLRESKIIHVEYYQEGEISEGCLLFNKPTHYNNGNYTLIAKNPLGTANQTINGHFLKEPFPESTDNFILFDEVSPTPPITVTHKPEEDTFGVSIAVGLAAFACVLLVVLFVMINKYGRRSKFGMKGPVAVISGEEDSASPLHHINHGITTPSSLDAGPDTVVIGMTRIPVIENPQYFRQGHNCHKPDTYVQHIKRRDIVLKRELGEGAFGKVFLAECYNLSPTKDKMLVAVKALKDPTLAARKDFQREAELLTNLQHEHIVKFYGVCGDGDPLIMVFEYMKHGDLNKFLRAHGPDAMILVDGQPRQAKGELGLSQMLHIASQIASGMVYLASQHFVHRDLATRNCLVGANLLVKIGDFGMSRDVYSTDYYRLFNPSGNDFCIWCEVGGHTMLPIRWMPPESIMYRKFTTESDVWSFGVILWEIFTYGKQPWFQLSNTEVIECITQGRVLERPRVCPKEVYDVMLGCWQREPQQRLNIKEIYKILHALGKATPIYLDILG

Chain of High affinity nerve growth factor receptor (P04629 whole entry, the tested form may be a part): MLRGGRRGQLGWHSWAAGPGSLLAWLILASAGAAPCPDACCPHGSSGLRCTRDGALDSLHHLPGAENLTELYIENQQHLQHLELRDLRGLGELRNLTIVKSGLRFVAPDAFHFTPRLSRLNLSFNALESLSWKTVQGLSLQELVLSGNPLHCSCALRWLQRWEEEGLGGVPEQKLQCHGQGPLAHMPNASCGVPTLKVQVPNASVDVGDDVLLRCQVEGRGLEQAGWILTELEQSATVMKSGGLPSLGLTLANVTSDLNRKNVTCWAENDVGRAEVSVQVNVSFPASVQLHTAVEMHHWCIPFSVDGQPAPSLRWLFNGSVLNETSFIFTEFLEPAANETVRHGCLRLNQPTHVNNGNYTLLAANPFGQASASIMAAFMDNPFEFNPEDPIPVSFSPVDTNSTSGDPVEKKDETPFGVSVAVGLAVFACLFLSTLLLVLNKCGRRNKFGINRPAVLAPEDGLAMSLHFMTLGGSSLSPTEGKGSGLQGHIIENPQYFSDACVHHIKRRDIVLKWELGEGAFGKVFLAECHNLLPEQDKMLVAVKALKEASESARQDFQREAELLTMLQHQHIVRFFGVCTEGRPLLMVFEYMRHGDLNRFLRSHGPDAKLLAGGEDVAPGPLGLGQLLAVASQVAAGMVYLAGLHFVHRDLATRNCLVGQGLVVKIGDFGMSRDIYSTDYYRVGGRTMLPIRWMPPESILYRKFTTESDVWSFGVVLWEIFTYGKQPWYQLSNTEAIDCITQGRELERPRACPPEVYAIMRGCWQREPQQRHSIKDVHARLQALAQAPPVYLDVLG
Chain of Tyrosine-protein kinase ABL1 (P00519 whole entry): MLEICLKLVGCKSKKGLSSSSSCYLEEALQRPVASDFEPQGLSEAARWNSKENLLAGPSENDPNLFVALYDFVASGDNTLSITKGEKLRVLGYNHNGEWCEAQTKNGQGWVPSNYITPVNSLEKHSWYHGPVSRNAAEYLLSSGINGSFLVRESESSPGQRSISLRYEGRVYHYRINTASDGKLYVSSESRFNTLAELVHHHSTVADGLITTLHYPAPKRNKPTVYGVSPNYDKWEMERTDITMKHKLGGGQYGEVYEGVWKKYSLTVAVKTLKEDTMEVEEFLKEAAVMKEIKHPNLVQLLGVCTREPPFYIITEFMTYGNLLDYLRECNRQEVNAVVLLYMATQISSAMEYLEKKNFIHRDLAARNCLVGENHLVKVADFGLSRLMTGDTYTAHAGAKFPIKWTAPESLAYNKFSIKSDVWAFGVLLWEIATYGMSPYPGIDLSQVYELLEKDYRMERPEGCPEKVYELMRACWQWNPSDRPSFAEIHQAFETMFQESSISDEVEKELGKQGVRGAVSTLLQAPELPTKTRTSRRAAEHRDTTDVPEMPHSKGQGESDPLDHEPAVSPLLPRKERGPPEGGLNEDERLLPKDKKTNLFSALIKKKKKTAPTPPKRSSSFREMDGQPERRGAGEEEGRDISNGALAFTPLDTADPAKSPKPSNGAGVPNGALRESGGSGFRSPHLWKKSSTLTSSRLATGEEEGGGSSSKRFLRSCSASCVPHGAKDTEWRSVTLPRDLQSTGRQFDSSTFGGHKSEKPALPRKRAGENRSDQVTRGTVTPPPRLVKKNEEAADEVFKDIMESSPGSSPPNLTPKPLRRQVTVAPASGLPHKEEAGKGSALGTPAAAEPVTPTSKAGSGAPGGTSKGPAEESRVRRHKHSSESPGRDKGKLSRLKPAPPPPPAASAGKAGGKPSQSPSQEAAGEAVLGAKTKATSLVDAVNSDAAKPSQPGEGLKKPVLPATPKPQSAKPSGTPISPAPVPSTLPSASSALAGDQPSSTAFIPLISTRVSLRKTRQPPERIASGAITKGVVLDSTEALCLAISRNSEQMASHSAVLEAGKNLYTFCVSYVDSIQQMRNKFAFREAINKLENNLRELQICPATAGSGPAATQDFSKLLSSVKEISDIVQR
Chain of BDNF/NT-3 growth factors receptor (Q16620 whole entry, the tested form may be a part): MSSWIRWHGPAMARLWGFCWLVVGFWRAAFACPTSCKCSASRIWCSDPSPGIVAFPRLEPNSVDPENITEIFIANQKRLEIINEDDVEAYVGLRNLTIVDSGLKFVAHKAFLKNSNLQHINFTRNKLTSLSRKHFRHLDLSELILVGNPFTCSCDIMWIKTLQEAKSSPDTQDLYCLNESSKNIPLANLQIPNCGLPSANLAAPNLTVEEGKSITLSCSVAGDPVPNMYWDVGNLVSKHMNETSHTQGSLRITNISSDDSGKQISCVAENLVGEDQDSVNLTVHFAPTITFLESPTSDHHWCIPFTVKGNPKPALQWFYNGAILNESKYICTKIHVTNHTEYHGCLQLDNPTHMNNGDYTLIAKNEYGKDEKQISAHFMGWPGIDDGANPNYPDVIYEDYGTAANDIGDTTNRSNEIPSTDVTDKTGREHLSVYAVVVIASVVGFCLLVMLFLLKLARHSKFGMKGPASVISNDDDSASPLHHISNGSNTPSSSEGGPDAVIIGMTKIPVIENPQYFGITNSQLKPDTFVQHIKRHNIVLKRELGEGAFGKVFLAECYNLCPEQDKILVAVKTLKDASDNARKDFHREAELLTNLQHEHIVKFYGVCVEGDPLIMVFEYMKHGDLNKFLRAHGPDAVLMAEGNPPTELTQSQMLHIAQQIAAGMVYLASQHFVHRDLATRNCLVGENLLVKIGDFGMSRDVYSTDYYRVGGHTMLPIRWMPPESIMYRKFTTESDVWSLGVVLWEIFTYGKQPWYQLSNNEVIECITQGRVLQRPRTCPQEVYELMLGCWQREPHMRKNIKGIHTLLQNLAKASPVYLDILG

Row | SMILES | IC50 [1] | Activity [2] | Activity [3] | IC50 [4] | IC50 [5] | IC50 [6]
1 | O=C(Nc1cnn2ccc(N3CCC[C@@H]3c3cc(F)ccc3F)nc12)N1CC[C@H](O)C1 [LAROTRECTINIB] | > 1000 nM | Non-Toxic | Active |  |  | 
2 | Cc1c(C#Cc2cnc3cnc(-c4ccc(N)cc4)cn23)cccc1C(=O)Nc1cc(CN2CCN(C)CC2)cc(C(C)(C)C)c1 | > 1000 nM |  |  | 15.6 nM | 6.4 nM | 
3 | CCCc1c(C#Cc2cnc3cnccn23)cccc1C(=O)Nc1cc(CN2CCN(C)CC2)cc(C(F)(F)F)c1 | > 1000 nM |  |  | > 1000 nM | > 1000 nM | > 1000 nM
4 | CC(C)c1c(C#Cc2cnc3cnccn23)cccc1C(=O)Nc1cc(CN2CCN(C)CC2)cc(C(F)(F)F)c1 | > 1000 nM |  |  | > 1000 nM | > 1000 nM | > 1000 nM
